Compound activity (PubChem BioAssay)
CHT allo act = allosteric activators of human choline transporter CHT. Q9GZV3. CHT-expressing cells, membrane potential dye, choline EC20; stronger effect = higher value; LV-AA mutant CHT in HEK293 cells. B-score at 10 µM. actives 0.49% (n = 310,000);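 active = initial fluorescence not abnormally high and integrated response B-score, plate-corrected, over 3 SD above library mean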
NR2F2 inh = NR2F2 (human) inhibition, primary screen. P24468. HEK293T NGFI-A luciferase reporter, luminescence. inhibition, % at 8.6 µM. actives 0.7% (n = 370,000). AID 686940;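 active = inhibition above a per-plate cutoff, mean inhibition of test wells between control levels plus 3 SD, cut at about 38% in these data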;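 note: cells cotransfected with COUP-TFII expression vector driving the NGFI-A reporter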
Target sequence (P24468 whole entry, looked up): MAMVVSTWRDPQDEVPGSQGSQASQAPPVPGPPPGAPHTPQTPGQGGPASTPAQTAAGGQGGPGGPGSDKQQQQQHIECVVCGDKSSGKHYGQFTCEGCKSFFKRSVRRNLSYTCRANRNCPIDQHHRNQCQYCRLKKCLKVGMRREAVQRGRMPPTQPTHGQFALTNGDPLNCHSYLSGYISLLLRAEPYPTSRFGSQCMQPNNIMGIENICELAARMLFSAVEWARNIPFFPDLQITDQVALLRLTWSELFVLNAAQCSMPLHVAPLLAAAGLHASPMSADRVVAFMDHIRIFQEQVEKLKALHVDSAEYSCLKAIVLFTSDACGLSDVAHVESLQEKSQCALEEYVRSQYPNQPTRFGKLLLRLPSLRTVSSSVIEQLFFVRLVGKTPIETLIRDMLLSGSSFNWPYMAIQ
NR2E3 ag-1 = activates human photoreceptor nuclear receptor NR2E3 | Q9Y5X4 | GST-NR2E3/biotin-RetCOR TR-FRET, 1536-well | inhibition of corepressor binding, % at 4.78 µM | actives 0.12% (n = 320,000);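 active = percent inhibition above the cutoff of mean plus 3 SD of all tested compounds, set per screening campaign, cut at about 20% in these data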
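Assay system: NR2E3–RetCOR corepressor complex. Quantity: 1.35 nM GST-NR2E3. Buffer or medium: pH 7.5 Tris-based buffer. Reagent: biotinylated RetCOR corepressor at 7 nM final. Schedule: 5 h at 4 °C. Detection: TR-FRET, emission read at 617 and 671 nm. Replicates: one well per compound, singlicate testing.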
CHT block = human CHT choline transport inhibition | Q9GZV3 | CHT-expressing cells, membrane potential dye, choline response; stronger effect = lower value | B-score at 10 µM | actives 0.86% (n = 310,000);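 active = B-score over 3 SD under the library average, and starting fluorescence ratio not unusually high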;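 note: choline stimulus applied at its EC90 after an EC20 pre-addition; B-score computed on integrated fluorescence ratio after choline addition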
NR2E3 ag-2 = agonists of human NR2E3 nuclear receptor. Q9Y5X4. AID 602229. actives 0.35% (n = 360,000). inhibition of corepressor binding, % at 3.98 µM. CHO-S Gal4-NCOR/VP16-NR2E3 two-hybrid, luciferase;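 active = inhibition above the mean of all tested compounds plus 3 SD, cut at about 70% in these data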;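 note: higher means lower luciferase signal from less NR2E3 corepressor binding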
GalR3 antagonist = blocks the human galanin receptor 3; inhibition, % at 3 µM; actives 0.44% (n = 360,000); HEK293 GalR3-CNG cAMP membrane potential fluorescence; galR3 body fused to GalR1 C-terminus;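 active = inhibition above the screen-wide average plus 3 SD, cut at about 13% in these data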;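 note: forskolin and galanin both at EC90 stimulate the cells; cAMP rise reported by CNG channel membrane potential dye signal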
CHT inh conf = confirmation of human choline transporter CHT inhibitors; CHT activity remaining % of control (stronger effect = lower value), % at 10 µM; CHT-expressing cells, choline membrane potential dye; LV-to-AA substituted CHT, HEK293 cells; shares compounds with CHT block; actives 70% (n = 2,400);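 active = choline transporter activity left, mean of duplicates at 10 µM, below buffer-only control mean minus 3 SD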;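 note: depolarization triggered by choline at its EC90 following an EC20 pre-addition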
HEK293 CHT ctr = counter-screen for CHT inhibitors: effect in parental HEK293 cells; membrane potential dye, choline response; active = decrease or increase beyond buffer ±3SD; membrane potential ratio readout (active if shifted either direction beyond buffer ±3SD; no single direction) at 10 µM; actives 4% (n = 2,400); shares compounds with CHT block;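 note: parental cells lack the transporter so any hit is non-specific; ratio is peak minus trough fluorescence over baseline after EC90 choline challenge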
Hits are given with their value; n = inactive; x = no result given. This is a sample that favours compounds with a hit; in the whole collection about 2.3% have one here.

SMILES | CHT allo act | NR2F2 inh | NR2E3 ag-1 | CHT block | NR2E3 ag-2 | GalR3 antagonist | CHT inh conf | HEK293 CHT ctr
O=C(/C=C/c1ccccc1)N1CCC(Cc2ccccc2)CC1 | n | n | n | -5.29 | n | n | n | n
CCOC(=O)N1CCN(C(=O)c2ccc3nc(SCc4ccc(F)cc4)n(C)c3c2)CC1 | n | n | n | -4.9 | n | n | n | n
CN(CCNC(=O)CN1CCN(Cc2ccccc2Cl)C1=O)Cc1ccccc1 | n | x | n | -6.47 | n | x | 42.6% | n
CCOC(=O)C1=C(C)N=c2s/c(=C\c3ccc(OCC(=O)O)cc3)c(=O)n2C1c1ccccc1 (stereo not given) | n | n | n | n | n | n | x | x
CNCc1c(OCc2ccc(F)cc2)ccc2ccccc12 | n | n | n | -7.9 | n | n | 41% | -13
O=C(NNc1ccccc1[N+](=O)[O-])Nc1ccc(Cl)c(Cl)c1 | n | n | n | n | n | n | x | x
NC(=O)Cn1c(=O)n(CCCC(=O)NC2CCN(Cc3ccccc3)CC2)c(=O)c2ccccc21 | n | n | n | -5.59 | n | n | n | n
CC(C)(C)N1Cc2nnn(Cc3ccccc3)c2-c2ccccc2S1(=O)=O | x | n | x | x | x | x | x | x
COc1ccc(N2C(=O)C(CC(=O)Nc3ccccc3)N(CCc3ccc(OC)c(OC)c3)C2=O)cc1 (stereo not given) | n | n | n | -8.7 | n | n | n | n
CC1=NN(C(=O)c2ccc(Cn3nc(C)c([N+](=O)[O-])c3C)cc2)C(O)(C(F)(F)F)C1 (stereo not given) | n | n | n | n | n | n | x | x
O=C(CSc1ncnc2scc(-c3ccccc3)c12)NC1CCS(=O)(=O)C1 (stereo not given) | n | n | n | -6.16 | n | n | n | n
O=C(NCc1ccc(Cl)cc1)C1CCCN(c2ncccn2)C1 (stereo not given) | x | n | x | x | x | x | x | x
O=C(NCCCN1CCN(c2ccc(F)cc2)CC1)Nc1ccccc1 | x | n | x | x | x | x | x | x
Cn1c(-c2ccc(F)cc2)cnc1NCc1ccccc1 | n | n | n | -5.03 | n | n | n | n
CCOC(=O)[C@]12CCCCC/C=C\1N(CCc1ccc(Cl)cc1)C(=O)[C@H]2CC(=O)N1CCOCC1 | x | n | x | x | x | x | x | x
Cc1cc(C)c[n+](CC(=O)c2c(C)cc(C)c([N+](=O)[O-])c2C)c1 | n | n | n | -7.85 | n | n | 44.6% | n
COc1ccccc1NC(=O)OCCN1CCCC12CCC(c1ccccc1)CC2 (stereo not given) | x | n | x | x | x | x | x | x
Cc1ccc(S(=O)(=O)N/N=C/c2cccc([N+](=O)[O-])c2)cc1 | n | n | n | n | n | n | x | x
O=C(O)c1ccc(N=NNc2cccc([N+](=O)[O-])c2)cc1 | n | n | n | n | n | n | x | x
CSCCNC(=O)c1ccc(OC2CCN(CCc3ccccc3)CC2)cc1 | n | n | n | -5.2 | n | n | 46% | 4.8
CC1CCN(CCc2nc3cc(NS(=O)(=O)c4ccccc4)ccc3n2C)CC1 | n | n | n | -9.33 | n | n | 37.1% | n
O=C(Nc1ccc(CN2CCOCC2)cc1)c1ccc(Cl)cc1 | n | n | n | n | n | n | x | x
CCC(C)(C)n1nnnc1C(C(C)C)N1CCN(C)CC1 (stereo not given) | n | n | n | n | n | n | x | x
Cc1cc(OC(C)C(=O)NC2CCN(Cc3ccccc3)CC2)c2c(C)cc(=O)oc2c1 (stereo not given) | n | x | n | n | n | x | x | x
Cc1nc(SCC(N)=O)[nH]c(=O)c1Cc1ccc(OC(C)C)cc1 | n | n | n | -6.1 | n | n | n | n
Cc1nc2sc(C(=O)NCc3nccs3)c(N)c2c(C)c1Cl | x | n | x | x | x | x | x | x
COc1ccc(Cl)c2sc(N(CCN(C)C)C(=O)c3ccc4c(c3)OCCO4)nc12 | n | n | n | -9.8 | n | n | 36% | n
CCOC(=O)N1CCN(C(=O)C2CCCN(c3ncnc4c3nc3n4CCCCC3)C2)CC1 (stereo not given) | n | n | n | -9.32 | n | n | 10.7% | n
Cc1c(Cc2ccccc2)c(=O)oc2cc(O)ccc12 | n | n | n | -6.5 | n | n | n | n
